The values below come from ChEMBL document CHEMBL3392957, “The discovery of 1,2,3,9b-tetrahydro-5H-imidazo[2,1-a]isoindol-5-ones as a new class of respiratory syncytial virus (RSV) fusion inhibitors. Part 1” (Bioorg Med Chem Lett, 2015).

The subject of data set [1] is Respiratory syncytial virus. The data set is described as follows: Antiviral activity against Respiratory syncytial virus A2 infected in human Hep2 cells assessed as inhibition of virus-induced cytopathicity after 5 days by MTT assay. The class given is functional, organism-based. The settings on record: A2, HEp-2, 120 h. The method, boiled down:
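HEp2 cells (1.0 × 10⁴/well) infected at low moi (e.g. RSV A2 at moi 0.01) and added to serially diluted compound; 5 days at 37 °C, 5% CO₂. CPE read by MTT (1 mg/ml, 2 h, 37 °C), isopropanol, absorbance 540 nm; EC₅₀ by non-linear regression. SD given where n > 2.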

The nature of data set [2]: Cytotoxicity against human Hep2 cells after 5 days by MTT assay. It is filed as cell-based, HEp-2. The method, boiled down: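 Uninfected HEp2 cells (1.0 × 10⁴/well) with serially diluted compound, 5 days at 37 °C in 5% CO₂; viability by MTT (1 mg/ml, 2 h), isopropanol, absorbance 540 nm; CC₅₀ by non-linear regression.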

For `CCC(=O)N1CCN2C(=O)c3ccccc3C12c1ccc(Cl)cc1` (racemic), the EC50 in data set [1] stood at 1 µM. In addition, the CC50 at 120 h in data set [2] was more than 20 µM.
The corresponding values for `O=C(c1ccc(F)cc1)N1CCN2C(=O)c3ccccc3C12c1ccc(OCC2CC2)cc1` (racemic) are 0.079 µM and more than 20 µM.
The corresponding values for `O=C(c1ccc(F)cc1)N1CCN2C(=O)c3cccnc3C12c1ccc(Cl)cc1` (racemic) are 1.2 µM and more than 20 µM.
With `O=C(c1ccc(F)cc1)N1CCN2C(=O)c3ncccc3C12c1ccc(Cl)cc1` (racemic), the EC50 in data set [1] was found to be 0.88 µM. The same compound yielded a CC50 at 120 h in data set [2] of more than 20 µM.
In the case of `O=C(Nc1ccccc1)N1CCN2C(=O)c3ccccc3C12c1ccc(Cl)cc1` (racemic), the EC50 in data set [1] worked out at 7.1 µM. In data set [2], this compound had a CC50 at 120 h of more than 20 µM.
The corresponding values for `O=C(c1ccc(F)cc1)N1CCN2C(=O)c3ccccc3C12c1cccc(Cl)c1` (racemic) are 0.19 µM and more than 18 µM.
The corresponding values for `CCc1ccc(C23c4ccccc4C(=O)N2CCN3C(=O)c2ccc(F)cc2)cc1` (racemic) are 0.21 µM and more than 18 µM.
The corresponding values for `O=C(c1ccc(Cl)cc1)N1CCN2C(=O)c3ccccc3C12c1ccc(Cl)cc1` (racemic) are 3.7 µM and 17 µM.
On to `CCCc1ccc(C23c4ccccc4C(=O)N2CCN3C(=O)c2ccc(F)cc2)cc1` (racemic), for which the EC50 in data set [1] was 0.27 µM. The CC50 at 120 h in data set [2] worked out at 18 µM.
On the same counts, the results for `O=C1c2ccccc2C2(c3ccc(Cl)cc3)NCCN12` (racemic) are more than 20 µM and more than 70 µM.
On the same counts, the results for `O=C(NCc1ccc(F)cc1)N1CCN2C(=O)c3ccccc3C12c1ccc(Cl)cc1` (racemic) are 0.6 µM and 10 µM.
As for `COCC(=O)N1CCN2C(=O)c3ccccc3C12c1ccc(Cl)cc1` (racemic), the EC50 in data set [1] was 2.7 µM. The compound further displayed a CC50 at 120 h in data set [2] of more than 21 µM.
On the same counts, the results for `CC(C)CC(=O)N1CCN2C(=O)c3ccccc3C12c1ccc(Cl)cc1` (racemic) are 0.74 µM and more than 20 µM.
The corresponding values for `CC(C)c1ccc(C23c4ccccc4C(=O)N2CCN3C(=O)c2ccc(F)cc2)cc1` (racemic) are 1.2 µM and more than 20 µM.
As to `CCCOc1ccc(C23c4ccccc4C(=O)N2CCN3C(=O)c2ccc(F)cc2)cc1` (racemic), in data set [1], the EC50 was 0.63 µM. In data set [2], this compound gave a CC50 at 120 h of more than 20 µM.
On the same counts, the results for `COc1ccc(NC(=O)N2CCN3C(=O)c4ccccc4C23c2ccc(Cl)cc2)cc1` (racemic) are 1.6 µM and more than 20 µM.
The corresponding values for `O=C(c1ccc(F)cc1)N1CCN2C(=O)c3ccccc3C12` (racemic) are more than 20 µM and more than 20 µM.
In the case of `O=C(c1ccc(F)cc1)N1CCN2C(=O)c3nccnc3C12c1ccc(Cl)cc1` (racemic), the concentration giving a half-maximal response (EC50) in data set [1] is more than 18 µM. This compound returned a CC50 at 120 h in data set [2] of more than 18 µM.
Take `COC(=O)COc1ccc(C23c4ccccc4C(=O)N2CCN3C(=O)c2ccc(F)cc2)cc1` (racemic): in data set [1], the EC50 worked out at 3.3 µM. The compound also showed a CC50 at 120 h in data set [2] of more than 16 µM.
As to `O=C(c1ccc(F)cc1)N1CCN2C(=O)c3ccccc3C12c1ccc(C(F)(F)F)cc1` (racemic), the EC50 in data set [1] was determined as 0.51 µM. This compound also gave a CC50 at 120 h in data set [2] of more than 20 µM.
On the same counts, the results for `CC(=O)COc1ccc(C23c4ccccc4C(=O)N2CCN3C(=O)c2ccc(F)cc2)cc1` (racemic) are 0.86 µM and more than 16 µM.
On the same counts, the results for `Cc1ccc(C23c4ccccc4C(=O)N2CCN3C(=O)c2ccc(F)cc2)cc1` (racemic) are 0.18 µM and more than 20 µM.
The corresponding values for `N#CCC(=O)N1CCN2C(=O)c3ccccc3C12c1ccc(Cl)cc1` (racemic) are 4.5 µM and more than 21 µM.
On to `O=C1c2ccccc2C2(c3ccc(Cl)cc3)N(Cc3ccc(F)cc3)CCN12` (racemic), for which the EC50 in data set [1] was more than 20 µM. For the same compound, the midpoint of cytotoxicity in data set [2], the CC50 at 120 h, lay at 16 µM.
